Results from ChEMBL document CHEMBL1124233, “Clofazimine analogues active against a clofazimine-resistant organism” (J Med Chem, 1988).

Key:
Assay type in all cases: functional, organism-based
[1] = tested on: Mycolicibacterium smegmatis; experiment: 100% inhibition of growth of clofazimine resistant Mycobacterium smegmatis 607 strain in vitro
In short: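 Strain: 20× step-up clofazimine-resistant mutant of M. smegmatis ATCC607. 10^5 viable cells inoculated into modified Kirchner's medium with 0.5% Tween 80. Drugs were added in DMSO (2% final in all tubes). Roller tubes were incubated at 37 °C for 72 h. Growth was read as optical transmission in a spectrophotometer.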

[2] = tested on: Mycolicibacterium smegmatis; experiment: Concentration for 100% inhibition of growth of dapsone sensitive Mycobacterium smegmatis 607 strain in vitro
In short: (§1)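 M. smegmatis ATCC607-derived strains (one of three used, including a dapsone-sensitive one) were grown in modified Kirchner's medium with 0.5% Tween 80, inoculated with 10^5 viable cells. Drugs were added in DMSO (2% final). Roller tubes were incubated at 37 °C for 72 h. Growth was read as spectrophotometric transmission.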

[3] = tested on: Mycolicibacterium smegmatis; experiment: 100% inhibition of growth of rifampicin resistant Mycobacterium smegmatis 607 strain in vitro; in short: as §1

SMILES | Concentration [1] | Concentration [2] | Concentration [3]
c1ccc(Nc2cc3nc4ccccc4n(-c4ccccc4)c-3c/c2=N\CCN2CCOCC2)cc1 | 10 µg/mL | 2 µg/mL | 2 µg/mL
Clc1ccc2c(c1)nc1cc(Nc3ccccc3)/c(=N/C3CCCCC3)cc-1n2-c1ccccc1 | 20 µg/mL | 3 µg/mL | 0.6 µg/mL
NCCCCC/N=c1\cc2n(-c3ccc(Cl)cc3)c3ccccc3nc-2cc1Nc1ccc(Cl)cc1 | 0.5 µg/mL | 0.2 µg/mL | 0.3 µg/mL
CCN(CC)CCC/N=c1\cc2n(-c3ccc(Cl)cc3)c3ccccc3nc-2cc1Nc1ccc(Cl)cc1 | 1 µg/mL | 0.2 µg/mL | 0.2 µg/mL
c1ccc(Nc2cc3nc4ccccc4n(-c4ccccc4)c-3c/c2=N\CCN2CCCC2)cc1 | 2 µg/mL | 0.4 µg/mL | 0.4 µg/mL
NCCC/N=c1\cc2n(-c3ccc(Cl)cc3)c3ccccc3nc-2cc1Nc1ccc(Cl)cc1 | 1 µg/mL | 0.3 µg/mL | 0.4 µg/mL
c1ccc(Nc2cc3nc4ccccc4n(-c4ccccc4)c-3c/c2=N\C2CCCCC2)cc1 | 10 µg/mL | 3 µg/mL | 2 µg/mL
CC(C)CC/N=c1\cc2n(-c3ccccc3)c3ccccc3nc-2cc1Nc1ccccc1 | 20 µg/mL | 2 µg/mL | 2 µg/mL
CC(C)C/N=c1\cc2n(-c3ccccc3)c3ccc(Cl)cc3nc-2cc1Nc1ccccc1 | 100 µg/mL | 2 µg/mL | 3 µg/mL
Clc1ccc(Nc2cc3nc4ccccc4n(-c4ccc(Cl)cc4)c-3c/c2=N\CCN2CCCC2)cc1 | 10 µg/mL | 0.5 µg/mL | 0.5 µg/mL
Clc1ccc(Nc2cc3nc4ccccc4n(-c4ccc(Cl)cc4)c-3c/c2=N\CCN2CCOCC2)cc1 | 20 µg/mL | 1 µg/mL | 1 µg/mL
Cc1ccc(Nc2cc3nc4ccccc4n(-c4ccc(C)cc4)c-3c/c2=N\CC2CCNCC2)cc1 | 0.4 µg/mL | 0.2 µg/mL | 0.3 µg/mL
c1ccc(Nc2cc3nc4ccccc4n(-c4ccccc4)c-3c/c2=N\CCN2CCNCC2)cc1 | 1 µg/mL | 0.4 µg/mL | 0.4 µg/mL
C/N=c1\cc2n(-c3ccc(Cl)cc3)c3ccccc3nc-2cc1Nc1ccc(Cl)cc1 | 100 µg/mL | 2 µg/mL | 2 µg/mL
c1ccc(Nc2cc3nc4ccccc4n(-c4ccccc4)c-3c/c2=N\CCN2CCCCC2)cc1 | 2 µg/mL | 0.4 µg/mL | 0.4 µg/mL
N=c1cc2n(-c3ccc(Cl)cc3)c3ccccc3nc-2cc1Nc1ccc(Cl)cc1 | 40 µg/mL | 3 µg/mL | 3 µg/mL
CCN(CC)CCCC(C)/N=c1\cc2n(-c3ccc(Cl)cc3)c3ccccc3nc-2cc1Nc1ccc(Cl)cc1 (stereo not drawn) | 2 µg/mL | 0.2 µg/mL | 0.2 µg/mL
CC(C/N=c1\cc2n(-c3ccc(Cl)cc3)c3ccccc3nc-2cc1Nc1ccc(Cl)cc1)N(C)C (stereo not drawn) | 16 µg/mL | 1.2 µg/mL | 6 µg/mL
CCC(CO)/N=c1\cc2n(-c3ccccc3)c3ccccc3nc-2cc1Nc1ccccc1 (stereo not drawn) | 100 µg/mL | 2 µg/mL | 30 µg/mL

SMILES | Concentration [1] | Concentration [2] | Concentration [3]
OCC/N=c1\cc2n(-c3ccc(Cl)cc3)c3ccccc3nc-2cc1Nc1ccc(Cl)cc1 | 20 µg/mL | 2 µg/mL | 2 µg/mL
CC(C)C(C)/N=c1\cc2n(-c3ccc(Cl)cc3)c3ccccc3nc-2cc1Nc1ccc(Cl)cc1 (stereo not drawn) | 30 µg/mL | 3 µg/mL | 4 µg/mL
OCCC/N=c1\cc2n(-c3ccccc3)c3ccccc3nc-2cc1Nc1ccccc1 | 20 µg/mL | 4 µg/mL | 8 µg/mL
CC(C)/N=c1\cc2n(-c3ccc(Cl)cc3)c3ccccc3nc-2cc1Nc1ccc(Cl)cc1 | 30 µg/mL | 1.5 µg/mL | 0.5 µg/mL
CC(C)CC/N=c1\cc2n(-c3ccccc3)c3ccc(Cl)cc3nc-2cc1Nc1ccccc1 | 100 µg/mL | 3 µg/mL | 3 µg/mL
CC/N=c1\cc2n(-c3ccc(Cl)cc3)c3ccccc3nc-2cc1Nc1ccc(Cl)cc1 | 100 µg/mL | 2 µg/mL | 2 µg/mL
CCN1CCCC1C/N=c1\cc2n(-c3ccccc3)c3ccccc3nc-2cc1Nc1ccccc1 (stereo not drawn) | 6 µg/mL | 0.5 µg/mL | 0.4 µg/mL
CCCC/N=c1\cc2n(-c3ccccc3)c3ccc(Cl)cc3nc-2cc1Nc1ccccc1 | 100 µg/mL | 2 µg/mL | 3 µg/mL
Clc1ccc(Nc2cc3nc4ccccc4n(-c4ccc(Cl)cc4)c-3c/c2=N\CC2CCNCC2)cc1 | 0.6 µg/mL | 0.2 µg/mL | 0.2 µg/mL
OCCNCC/N=c1\cc2n(-c3ccc(Cl)cc3)c3ccccc3nc-2cc1Nc1ccc(Cl)cc1 | 20 µg/mL | 8 µg/mL | 8 µg/mL
OCCNCC/N=c1\cc2n(-c3ccccc3)c3ccccc3nc-2cc1Nc1ccccc1 | 10 µg/mL | 5 µg/mL | 6 µg/mL
OCCC/N=c1\cc2n(-c3ccc(Cl)cc3)c3ccccc3nc-2cc1Nc1ccc(Cl)cc1 | 10 µg/mL | 2 µg/mL | 2 µg/mL
Clc1ccc2c(c1)nc1cc(Nc3ccccc3)/c(=N/CC3CCNCC3)cc-1n2-c1ccccc1 | 1 µg/mL | 0.2 µg/mL | 0.4 µg/mL
CCN1CCCC(/N=c2\cc3n(-c4ccccc4)c4ccccc4nc-3cc2Nc2ccccc2)C1 (stereo not drawn) | 6 µg/mL | 0.4 µg/mL | 0.6 µg/mL
CCN1CCCC1C/N=c1\cc2n(-c3ccc(Cl)cc3)c3ccccc3nc-2cc1Nc1ccc(Cl)cc1 (stereo not drawn) | 10 µg/mL | 1 µg/mL | 1 µg/mL
CCC/N=c1\cc2n(-c3ccccc3)c3ccccc3nc-2cc1Nc1ccccc1 | 20 µg/mL | 2 µg/mL | 3 µg/mL
Clc1ccc(Nc2cc3nc4ccccc4n(-c4ccc(Cl)cc4)c-3c/c2=N\C2CCCCCC2)cc1 | 50 µg/mL | 2 µg/mL | 3 µg/mL
NCCCC/N=c1\cc2n(-c3ccc(Cl)cc3)c3ccccc3nc-2cc1Nc1ccc(Cl)cc1 | 0.5 µg/mL | 0.2 µg/mL | 0.3 µg/mL
CCC(CO)/N=c1\cc2n(-c3ccc(Cl)cc3)c3ccccc3nc-2cc1Nc1ccc(Cl)cc1 (stereo not drawn) | 100 µg/mL | 2 µg/mL | 10 µg/mL

SMILES | Concentration [1] | Concentration [2] | Concentration [3]
Cc1ccc(Nc2cc3nc4ccccc4n(-c4ccc(C)cc4)c-3c/c2=N\CCO)cc1 | 12 µg/mL | 4 µg/mL | 8 µg/mL
NCCCCCC/N=c1\cc2n(-c3ccc(Cl)cc3)c3ccccc3nc-2cc1Nc1ccc(Cl)cc1 | 2 µg/mL | 0.3 µg/mL | 0.8 µg/mL
CCCNCCC/N=c1\cc2n(-c3ccc(Cl)cc3)c3ccccc3nc-2cc1Nc1ccc(Cl)cc1 | 2 µg/mL | 0.2 µg/mL | 0.2 µg/mL
CCN(CC)CC/N=c1\cc2n(-c3ccc(Cl)cc3)c3ccccc3nc-2cc1Nc1ccc(Cl)cc1 | 12 µg/mL | 0.6 µg/mL | 0.6 µg/mL
CCN(CC)CC/N=c1\cc2n(-c3ccccc3)c3ccccc3nc-2cc1Nc1ccccc1 | 6 µg/mL | 0.6 µg/mL | 0.8 µg/mL
Clc1ccc2c(c1)nc1cc(Nc3ccccc3)/c(=N/CCN3CCOCC3)cc-1n2-c1ccccc1 | 50 µg/mL | 1 µg/mL | 1.5 µg/mL
COC(C/N=c1\cc2n(-c3ccc(Cl)cc3)c3ccccc3nc-2cc1Nc1ccc(Cl)cc1)OC | 60 µg/mL | 4 µg/mL | 5 µg/mL
CNCCC/N=c1\cc2n(-c3ccc(Cl)cc3)c3ccccc3nc-2cc1Nc1ccc(Cl)cc1 | 0.6 µg/mL | 0.2 µg/mL | 0.3 µg/mL
c1ccc(Nc2cc3nc4ccccc4n(-c4ccccc4)c-3c/c2=N\C2CCCC2)cc1 | 100 µg/mL | 3 µg/mL | 3 µg/mL
c1ccc(Nc2cc3nc4ccccc4n(-c4ccccc4)c-3c/c2=N\CCCN2CCCC2)cc1 | 0.6 µg/mL | 0.2 µg/mL | 0.2 µg/mL
CCN(CC)CC/N=c1\cc2n(-c3ccccc3)c3ccc(Cl)cc3nc-2cc1Nc1ccccc1 | 30 µg/mL | 1 µg/mL | 2 µg/mL
Clc1ccc(Nc2cc3nc4ccccc4n(-c4ccc(Cl)cc4)c-3c/c2=N\CCN2CCCCC2)cc1 | 10 µg/mL | 0.4 µg/mL | 0.5 µg/mL
CC1CCCCN1CCC/N=c1\cc2n(-c3ccccc3)c3ccccc3nc-2cc1Nc1ccccc1 (stereo not drawn) | 2 µg/mL | 0.3 µg/mL | 0.3 µg/mL
CCOc1ccc(Nc2cc3nc4ccccc4n(-c4ccc(OCC)cc4)c-3c/c2=N\CC(C)C)cc1 | 100 µg/mL | 4 µg/mL | 4 µg/mL
c1ccc(Nc2cc3nc4ccccc4n(-c4ccccc4)c-3c/c2=N\CC2CCCCC2)cc1 | 100 µg/mL | 2 µg/mL | 2 µg/mL
Clc1ccc(Nc2cc3nc4ccccc4n(-c4ccc(Cl)cc4)c-3c/c2=N\CC2CCCCC2)cc1 | 100 µg/mL | 3 µg/mL | 3 µg/mL
CC1CCCCN1CCC/N=c1\cc2n(-c3ccc(Cl)cc3)c3ccccc3nc-2cc1Nc1ccc(Cl)cc1 (stereo not drawn) | 2 µg/mL | 0.2 µg/mL | 0.2 µg/mL
c1ccc(Nc2cc3nc4ccccc4n(-c4ccccc4)c-3c/c2=N\CCCNC2CCCCC2)cc1 | 0.6 µg/mL | 0.2 µg/mL | 0.2 µg/mL
